According to ChEMBL document CHEMBL3425469, “Discovery of imidazo[2,1-b]thiazole HCV NS4B inhibitors exhibiting synergistic effect with other direct-acting antiviral agents” (J Med Chem, 2015):

Experiments:
Hepatitis C virus [1] = test: Antiviral activity against Hepatitis C virus genotype 1b Con 1 infected in human HuH7 cells at 10 nM after 72 hrs by luciferase assay in presence of 30 nM sofobuvir; format: functional, Hepacivirus hominis, Huh-7
Summary of the method: (§1)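 Stable Con1 GT1b bicistronic luciferase replicon in Huh-7 cells, 8000 cells/well. Test compound and a marketed DAA or clemizole added alone or together at varied concentrations, 0.5% DMSO final. 72 h at 37°C, then luciferase read with Bright-Glo. Inhibition expressed as % of untreated control, with cytotoxicity run in parallel. CI and DRI derived by the Chou–Talalay median-effect method.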

Hepatitis C virus [2] = test: Antiviral activity against Hepatitis C virus genotype 1b Con 1 infected in human HuH7 cells at 10 nM after 72 hrs by luciferase assay in presence of 15 uM clemizole; format: functional, Hepacivirus hominis, Huh-7; summary of the method: as §1
Hepatitis C virus [3] = test: Antiviral activity against Hepatitis C virus genotype 1b Con 1 infected in human HuH7 cells at 20 nM after 72 hrs by luciferase assay in presence of 3 nM simeprevir; format: functional, Hepacivirus hominis, Huh-7
Summary of the method: (§2)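 Huh-7 cells stably carrying a GT1b Con1 bicistronic luciferase replicon, seeded at 8000 cells/well. The test compound and the partner DAA are dosed orthogonally at various concentrations, final 0.5% DMSO, then incubated 72 h at 37°C. Bright-Glo luciferase read-out gives replicon inhibition as % of untreated control. Cytotoxicity is checked in parallel by CellTiter-Fluor. CI and DRI are derived by the Chou–Talalay median-effect method.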

Hepatitis C virus [4] = test: Antiviral activity against Hepatitis C virus genotype 1b Con 1 infected in human HuH7 cells at 20 nM after 72 hrs by luciferase assay in presence of 0.16 nM daclatasvir; format: functional, Hepacivirus hominis, Huh-7; summary of the method: as §1
Hepatitis C virus [5] = test: Antiviral activity against Hepatitis C virus genotype 1b Con 1 infected in human HuH7 cells at 20 nM after 72 hrs by luciferase assay in presence of 5 uM clemizole; format: functional, Hepacivirus hominis, Huh-7; summary of the method: as §2
Hepatitis C virus [6] = test: Antiviral activity against Hepatitis C virus genotype 1b Con 1 infected in human HuH7 cells at 160 nM after 72 hrs by luciferase assay in presence of 2160 nM sofobuvir; format: functional, Hepacivirus hominis, Huh-7; summary of the method: as §1
Hepatitis C virus [7] = test: Antiviral activity against Hepatitis C virus genotype 1b Con 1 infected in human HuH7 cells at 40 nM after 72 hrs by luciferase assay in presence of 140 nM sofobuvir; format: functional, Hepacivirus hominis, Huh-7; summary of the method: as §2
Hepatitis C virus [8] = test: Antiviral activity against Hepatitis C virus genotype 1b Con 1 infected in human HuH7 cells at 40 nM after 72 hrs by luciferase assay in presence of 20 uM clemizole; format: functional, Hepacivirus hominis, Huh-7; summary of the method: as §2
Hepatitis C virus [9] = test: Antiviral activity against Hepatitis C virus genotype 1b Con 1 infected in human HuH7 cells at 80 nM after 72 hrs by luciferase assay in presence of 30 nM sofobuvir; format: functional, Hepacivirus hominis, Huh-7; summary of the method: as §2
Hepatitis C virus [10] = test: Antiviral activity against Hepatitis C virus genotype 1b Con 1 infected in human HuH7 cells at 80 nM after 72 hrs by luciferase assay in presence of 180 nM sofobuvir; format: functional, Hepacivirus hominis, Huh-7; summary of the method: as §2
Hepatitis C virus [11] = test: Antiviral activity against Hepatitis C virus genotype 1b Con 1 infected in human HuH7 cells at 80 nM after 72 hrs by luciferase assay in presence of 10 uM clemizole; format: functional, Hepacivirus hominis, Huh-7; summary of the method: as §2
Hepatitis C virus [12] = test: Antiviral activity against Hepatitis C virus genotype 1b Con 1 infected in human HuH7 cells at 80 nM after 72 hrs by luciferase assay in presence of 12.5 uM clemizole; format: functional, Hepacivirus hominis, Huh-7; summary of the method: as §2
Hepatitis C virus [13] = test: Antiviral activity against Hepatitis C virus genotype 1b Con 1 infected in human HuH7 cells at 80 nM after 72 hrs by luciferase assay in presence of 17.5 uM clemizole; format: functional, Hepacivirus hominis, Huh-7; summary of the method: as §2
Hepatitis C virus [14] = test: Antiviral activity against Hepatitis C virus genotype 1b Con 1 infected in human HuH7 cells at 160 nM after 72 hrs by luciferase assay in presence of 30 nM sofobuvir; format: functional, Hepacivirus hominis, Huh-7; summary of the method: as §1
Hepatitis C virus [15] = test: Antiviral activity against Hepatitis C virus genotype 1b harboring S282T NS5B (active site) mutation transfected in human HuH7 cells after 72 hrs by luciferase assay; format: functional, cell-based, Hepacivirus hominis; conditions: Huh-7, 72 h
Summary of the method: (§3)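 Huh-7 cells were transiently electroporated with genotype 1b replicon RNA carrying the specified mutation and plated at 10000 cells/well. Compounds were added at 0.5% DMSO final for 72 h at 37°C. Read-out was Bright-Glo luciferase. EC50 is the mean of two independent runs within 2-fold of each other. A reference drug EC50 was measured alongside each mutant replicon to validate it.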

Hepatitis C virus [16] = test: Antiviral activity against Hepatitis C virus genotype 1b harboring M423I NS5B (thumb 2) mutation transfected in human HuH7 cells after 72 hrs by luciferase assay; format: functional, cell-based, Hepacivirus hominis; conditions: Huh-7, 72 h; summary of the method: as §3
Hepatitis C virus [17] = test: Antiviral activity against Hepatitis C virus genotype 1b Con 1 infected in human HuH7 cells at 2.5 nM after 72 hrs by luciferase assay in presence of 60 nM sofobuvir; format: functional, Hepacivirus hominis, Huh-7; summary of the method: as §1
Hepatitis C virus [18] = test: Antiviral activity against Hepatitis C virus genotype 1b Con 1 infected in human HuH7 cells at 2.5 nM after 72 hrs by luciferase assay in presence of 120 nM sofobuvir; format: functional, Hepacivirus hominis, Huh-7; summary of the method: as §1
Hepatitis C virus [19] = test: Antiviral activity against Hepatitis C virus genotype 1b Con 1 infected in human HuH7 cells at 2.5 nM after 72 hrs by luciferase assay in presence of 12.5 uM clemizole; format: functional, Hepacivirus hominis, Huh-7; summary of the method: as §1
Hepatitis C virus [20] = test: Antiviral activity against Hepatitis C virus genotype 1b Con 1 infected in human HuH7 cells at 2.5 nM after 72 hrs by luciferase assay in presence of 17.5 uM clemizole; format: functional, Hepacivirus hominis, Huh-7; summary of the method: as §1
Hepatitis C virus [21] = test: Antiviral activity against Hepatitis C virus genotype 1b Con 1 infected in human HuH7 cells at 5 nM after 72 hrs by luciferase assay in presence of 24 nM simeprevir; format: functional, Hepacivirus hominis, Huh-7; summary of the method: as §2
Hepatitis C virus [22] = test: Antiviral activity against Hepatitis C virus genotype 1b Con 1 infected in human HuH7 cells at 5 nM after 72 hrs by luciferase assay in presence of 0.08 nM daclatasvir; format: functional, Hepacivirus hominis, Huh-7; summary of the method: as §2
Hepatitis C virus [23] = test: Antiviral activity against Hepatitis C virus genotype 1b Con 1 infected in human HuH7 cells at 5 nM after 72 hrs by luciferase assay in presence of 60 nM sofobuvir; format: functional, Hepacivirus hominis, Huh-7; summary of the method: as §2
Hepatitis C virus [24] = test: Antiviral activity against Hepatitis C virus genotype 1b Con 1 infected in human HuH7 cells at 5 nM after 72 hrs by luciferase assay in presence of 240 nM sofobuvir; format: functional, Hepacivirus hominis, Huh-7; summary of the method: as §2
Hepatitis C virus [25] = test: Antiviral activity against Hepatitis C virus genotype 1b Con 1 infected in human HuH7 cells at 5 nM after 72 hrs by luciferase assay in presence of 10 uM clemizole; format: functional, Hepacivirus hominis, Huh-7; summary of the method: as §2
Hepatitis C virus [26] = test: Antiviral activity against Hepatitis C virus genotype 1b Con 1 infected in human HuH7 cells at 5 nM after 72 hrs by luciferase assay in presence of 17.5 uM clemizole; format: functional, Hepacivirus hominis, Huh-7; summary of the method: as §2
Hepatitis C virus [27] = test: Antiviral activity against Hepatitis C virus genotype 1b Con 1 infected in human HuH7 cells at 10 nM after 72 hrs by luciferase assay in presence of 6 nM simeprevir; format: functional, Hepacivirus hominis, Huh-7; summary of the method: as §1

**Q.** How did the CI (Hepatitis C virus [1]) turn out when `O=C(c1nc2scc(C3CC3)n2c1Cl)N1CCN(C2CCCC2)C(=O)C1` was run?
**A.** 0.69

**Q.** What about the CI (Hepatitis C virus [2]) of the same compound?
**A.** 1.05

**Q.** What about the CI (Hepatitis C virus [3]) of the same compound?
**A.** 0.94

**Q.** And the CI (Hepatitis C virus [4])?
**A.** 0.69

**Q.** What about the CI (Hepatitis C virus [5]) of the same compound?
**A.** 0.94

**Q.** And the CI (Hepatitis C virus [6])?
**A.** 0.3

**Q.** What about the CI (Hepatitis C virus [7]) of the same compound?
**A.** 0.57

**Q.** What about the CI (Hepatitis C virus [8]) of the same compound?
**A.** 1.2

**Q.** And the CI (Hepatitis C virus [9])?
**A.** 0.91

**Q.** And the CI (Hepatitis C virus [10])?
**A.** 0.43

**Q.** And the CI (Hepatitis C virus [11])?
**A.** 0.82

**Q.** What about the CI (Hepatitis C virus [12]) of the same compound?
**A.** 0.95

**Q.** What about the CI (Hepatitis C virus [13]) of the same compound?
**A.** 1.11

**Q.** And the CI (Hepatitis C virus [14])?
**A.** 0.89

**Q.** And the EC50 (Hepatitis C virus [15])?
**A.** 15 nM

**Q.** And the EC50 (Hepatitis C virus [16])?
**A.** 9 nM

**Q.** What about the CI (Hepatitis C virus [17]) of the same compound?
**A.** 1.04

**Q.** What about the CI (Hepatitis C virus [18]) of the same compound?
**A.** 0.9

**Q.** And the CI (Hepatitis C virus [19])?
**A.** 1.07

**Q.** And the CI (Hepatitis C virus [20])?
**A.** 1.36

**Q.** And the CI (Hepatitis C virus [21])?
**A.** 1.31

**Q.** And the CI (Hepatitis C virus [22])?
**A.** 0.66

**Q.** And the CI (Hepatitis C virus [23])?
**A.** 0.85

**Q.** And the CI (Hepatitis C virus [24])?
**A.** 0.74

**Q.** And the CI (Hepatitis C virus [25])?
**A.** 0.75

**Q.** What about the CI (Hepatitis C virus [26]) of the same compound?
**A.** 1.26

**Q.** And the CI (Hepatitis C virus [27])?
**A.** 0.54
